Data on 30 molecules can be found in ChEMBL document CHEMBL1799995, “17(R),18(S)-epoxyeicosatetraenoic acid, a potent eicosapentaenoic acid (EPA) derived regulator of cardiomyocyte contraction: structure-activity relationships and stable analogues” (J Med Chem, 2011).

Activity calls are given as the source filed them. No cut-off for these calls is given here.

Data set [1] in a line: Negative chronotropic activity in neonatal Wistar rat Cardiomyocytes assessed as change in heart beating at 30 nM and at 37 degC after 5 mins. The data set is classed as functional, Cardiac muscle cell. A digest of the protocol:
(§1)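 NRCMs from 1–2-day-old Wistar rats were cultured as monolayers in Halle SM 20-I medium with 10% heat-inactivated FCS and 2 μM fluorodeoxyuridine. Spontaneously beating clusters formed after 5–7 days (120–150 beats/min at 37 °C, inverted microscope). Compounds came from 1000-fold ethanol stocks and were tested at 30 nM final. Beating rates of 6–8 clusters were counted before and 5 min after addition. The change in beats/min is given as mean ± SE, n = 18–40 clusters from ≥3 independent cultures.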

In data set [2] the target is T1, Bifunctional epoxide hydrolase 2 (Homo sapiens) (UniProt P34913).
T1 sequence (whole entry): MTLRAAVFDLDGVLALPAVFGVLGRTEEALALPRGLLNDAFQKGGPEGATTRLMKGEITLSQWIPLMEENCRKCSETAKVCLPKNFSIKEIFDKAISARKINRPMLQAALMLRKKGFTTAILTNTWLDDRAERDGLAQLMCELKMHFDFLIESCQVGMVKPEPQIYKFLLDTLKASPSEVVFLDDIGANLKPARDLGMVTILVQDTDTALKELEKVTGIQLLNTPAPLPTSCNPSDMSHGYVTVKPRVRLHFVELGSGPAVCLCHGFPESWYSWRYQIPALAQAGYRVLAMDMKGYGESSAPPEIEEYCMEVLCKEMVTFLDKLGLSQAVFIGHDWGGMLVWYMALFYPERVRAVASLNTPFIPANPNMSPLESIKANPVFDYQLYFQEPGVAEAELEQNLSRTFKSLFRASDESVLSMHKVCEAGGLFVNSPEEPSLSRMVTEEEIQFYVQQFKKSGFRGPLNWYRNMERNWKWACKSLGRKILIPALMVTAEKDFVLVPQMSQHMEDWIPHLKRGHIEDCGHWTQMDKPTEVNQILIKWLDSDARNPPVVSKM
The data set can be described thus: Inhibition of soluble epoxide hydrolase at 5 uM.

For data set [3], the system named is Cardiac muscle cell. The data set can be described thus: Negative chronotropic activity in neonatal Wistar rat Cardiomyocytes assessed as change in heart beating at > 5 nM after 5 mins at 37 degC. The data set is classed as functional, cell-based.
The subject of data set [4] is Liver. The data set can be described thus: Metabolic stability in rat liver homogenates assessed as formation of regioisomeric hydroxy metabolite after 30 mins by LC-MS analysis. The data set is classed as ADME, tissue-based. Particulars: tissue homogenate, 0.5 h. In short, it runs like this: (§2)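 Compounds were incubated with rat liver homogenate plus NADPH for 30 min at 37 °C. Parent compound and hydroxy-metabolites were analysed by LC/MS.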

Data set [5] in a line: Metabolic stability in rat liver homogenates assessed as compound remaining after 30 mins by LC-MS analysis. The data set is classed as ADME, tissue-based. In short, it runs like this: as §2
Data set [6] in a line: Inhibition of (5Z,11Z)-16-(3-ethyloxiran-2-yl)hexadeca-5,11-dienoic acid-induced negative chronotropic activity in neonatal Wistar rat Cardiomyocytes at 30 nM after 5 mins. The data set is classed as functional, Cardiac muscle cell. On the set-up: scale not given: the % may be the effect or the level left. A digest of the protocol:
(§3)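 NRCMs from 1–2-day-old Wistar rats were cultured as monolayers in Halle SM 20-I medium with 10% heat-inactivated FCS and 2 μM fluorodeoxyuridine. Spontaneously beating clusters formed after 5–7 days (120–150 beats/min). Cells were preincubated with the test antagonist (30 nM final) for 5 min at 37 °C, then the agonist was added (30 nM final). Beating was counted under an inverted microscope.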

Data set [7] deals with Cardiac muscle cell. The data set can be described thus: Inhibition of (Z)-16-(3-ethyloxiran-2-yl)hexadec-11-enoic acid -induced negative chronotropic activity in neonatal Wistar rat Cardiomyocytes at 30 nM after 5 mins. The data set is classed as functional, cell-based. In short, it runs like this: as §3
Data set [8] is described as follows: Inhibition of (5Z,8Z,11Z,14Z)-16-(3-ethyloxiran-2-yl)hexadeca-5,8,11,14-tetraenoic acid-induced negative chronotropic activity in neonatal Wistar rat Cardiomyocytes at 30 nM after 5 mins. The data set is classed as functional, Cardiac muscle cell. On the set-up: scale not given: the % may be the effect or the level left. A digest of the protocol: as §3
Data set [9] is described as follows: Inhibition of EPA-induced negative chronotropic activity in neonatal Wistar rat Cardiomyocytes at 30 nM after 5 mins. The data set is classed as functional, Cardiac muscle cell. On the set-up: scale not given: the % may be the effect or the level left.
A short description of data set [10]: Inhibition of (Z)-16-(2-(methylamino)-2-oxoacetamido)hexadec-11-enoic acid-induced negative chronotropic activity in neonatal Wistar rat Cardiomyocytes at 30 nM after 5 mins. The data set is classed as functional, Cardiac muscle cell. On the set-up: scale not given: the % may be the effect or the level left. A digest of the protocol: as §3
A short description of data set [11]: Negative chronotropic activity in neonatal Wistar rat Cardiomyocytes assessed as change in heart beating after 5 mins at 37 degC. The data set is classed as functional, cell-based. The conditions noted are these: cardiac muscle cell. A digest of the protocol:
as §1

Data set [12] relates to Liver. The data set can be described thus: Metabolic stability in rat liver homogenates assessed as formation of vic-diol 4 by LC-MS analysis. The conditions noted are these: tissue homogenate. The data set is classed as ADME, tissue-based.
Data set [13] has as its system Liver. The data set can be described thus: Metabolic stability in rat liver homogenates assessed as epoxidation of compound by LC-MS analysis. The conditions noted are these: tissue homogenate. The data set is classed as ADME, tissue-based.
For data set [14], the system named is Liver. The data set can be described thus: Metabolic stability in rat liver homogenates assessed as hydroxylation of compound by LC-MS analysis. Particulars: tissue homogenate. The data set is classed as ADME, tissue-based. In short, it runs like this: as §2
The nature of data set [15]: Metabolic stability in rat liver homogenates after 30 mins by LC-MS analysis. The data set is classed as ADME, tissue-based. A digest of the protocol: as §2
In data set [16] the target is T1, Bifunctional epoxide hydrolase 2 (Homo sapiens). Particulars: 1 to 5 uM.

For the molecule `CNC(=O)C(=O)NCCCCC#CCCCCCCCCCC(=O)O`, the Activity in data set [1] is -2.6 bpm. For `CCC1OC1CCCCCCCCCCCCCCCC(=O)O` (stereo not given), in [1], the Activity stood at 0.8 bpm. As for `CCCNC(=O)CCCC/C=C\CCCCCCCCCC(=O)O`, the Activity in [1] is on record as -4.7 bpm. Regarding `O=C(O)CCCCCCCCC/C=C\CCCC[C@H]1O[C@H]1CCO`, in data set [1], the Activity is -4.8 bpm. Same read-out and setting: the same measure for `CC[C@@H]1O[C@@H]1CCCC/C=C\CCCCCCCCCC(=O)O`: -20.3 bpm; for `CCC1OC1CCCCCCC/C=C\CCCCCCC(=O)O` (stereo not given): -0.6 bpm. One may read the amount remaining as the share of the starting amount still present when the sample was taken. For the molecule `CNC(=O)C(=O)NCCCC/C=C\CCCCCCCCCC(=O)O`, the inhibition result in [2] was “inactive”. Further, in the data set on Cardiac muscle cell [3], the outcome was Active. Besides, in the data set with Liver [4], the Stability entry was “Stable”. For the same molecule, in data set [5], the amount remaining at 0.5 h is above 85%. For the same molecule, the Activity in data set [1] was -33.7 bpm.

Consider `CCCCNC(=O)CCC/C=C\CCCCCCCCCC(=O)O`, for which the Activity in [1] is given as -22.4 bpm. For the molecule `CNC(=O)C(=O)NCCCC/C=C/CCCCCCCCCC(=O)O`, the result in the data set on Cardiac muscle cell [3] was inactive. Also, the Activity in [1] is reported as -4.7 bpm. Turning to `CCCC(=O)NC/C=C\CCCCCCCCCCCCC(=O)O`, in [1], the Activity was found to be 12.8 bpm. On the same count and under the same terms, to `CCNC(=O)NC/C=C\CCCCCCCCCCCCC(=O)O` belongs 17.8 bpm. Regarding `O=C(O)CCCCCCCCC/C=C\CCCC[C@@H]1O[C@@H]1CCO`, the Activity in data set [1] is on record as -1.4 bpm. For the molecule `CCN(C)C(=O)N(C)CCCC/C=C\CCCCCCCCCC(=O)O`, in data set [1], the Activity was -5.8 bpm. As to `CC[C@H]1O[C@H]1C/C=C\C/C=C\C/C=C\C/C=C\CCCC(=O)O`, in data set [1], the Activity was determined as 1.3 bpm. Turning to `CNC(=O)C(=O)NC/C=C\CCCCCCCCCCCCC(=O)O`, the inhibition entry in [2] is “inactive”. In addition, in [1], the Activity is on record as -1.3 bpm. On to `CCC1OC1CCCC/C=C\CCCC/C=C\CCCC(=O)O` (stereo not given), for which the Activity in [1] is recorded as -19.8 bpm. On the same count and under the same terms, to `CCC(O)C(O)C/C=C\C/C=C\C/C=C\C/C=C\CCCC(=O)O` (stereo not given) belongs 0 bpm; to `CCC1OC1C/C=C\CCCCCCC/C=C\CCCC(=O)O` (stereo not given), 0 bpm. `CCC1OC1C/C=C\CCCC/C=C\CCCCCCC(=O)O` (stereo not given): the Activity was 90% in data set [6]; 90% in [8]; 90% in data set [9]; 90% in [10]; -2.7 bpm in [1]. The outcome with Cardiac muscle cell [7] was Active. In the case of `CC[C@@H]1O[C@@H]1C/C=C\CCCCCCCCCCCCC(=O)O`, in data set [1], the Activity is on record as -21.1 bpm. Take `CCCC(=O)N(CCCC/C=C\CCCCCCCCCC(=O)O)C(C)C`: in [1], the Activity is listed as 0.2 bpm.

For `CC[C@H]1O[C@H]1CCCC/C=C\CCCCCCCCCC(=O)O`, the Activity in data set [1] worked out at 3.3 bpm. As to `CCC1OC1CCCCCCCCCC/C=C\CCCC(=O)O` (stereo not given), in data set [1], the Activity is -0.6 bpm. Turning to `CCC1OC1C/C=C\CCCCCCCCCCCCC(=O)O` (stereo not given), the outcome in the data set with Cardiac muscle cell [7] was Active. The Activity in data set [1] is -1.2 bpm.

Turning to `CCCC(=O)NCCCC/C=C\CCCCCCCCCC(=O)O`, the Activity in data set [1] is -1.6 bpm. Consider `CCC1OC1CCCC/C=C\CCCCCCCCCC(=O)O` (stereo not given), for which the Activity in data set [1] was -18.3 bpm. In the case of `CC[C@H]1O[C@H]1C/C=C\CCCCCCCCCCCCC(=O)O`, the Activity in data set [1] is given as 0.7 bpm. In general, EC50 refers to the concentration at which the effect is half-maximal. As for `CC[C@@H]1O[C@@H]1C/C=C\C/C=C\C/C=C\C/C=C\CCCC(=O)O`, in data set [11], the EC50 came to 1 nM. Also, the outcome with Cardiac muscle cell [3] was Active. Besides, the Activity in data set [1] was -21.3 bpm. In the case of `CCC1OC1C/C=C\C/C=C\C/C=C\C/C=C\CCCC(=O)O` (stereo not given), the Stability entry in the data set on Liver [12], in the data set with Liver [13] and in the data set with Liver [14] was “Unstable” each time. In data set [15], this molecule had a share remaining at 0.5 h of 20%. Also, the Activity in data set [1] was -22.5 bpm. As to `CCNC(=O)NCCCC/C=C\CCCCCCCCCC(=O)O`, the inhibition entry in data set [16] was “Dose-dependent effect”. Further, the result in the data set on Cardiac muscle cell [3] was Active. For the same molecule, the Activity in data set [1] is on record as -27 bpm.
